The results in this text go back to ChEMBL document CHEMBL1147734, “Synthesis, chiral resolution, and enantiopharmacology of a potent 2,3-benzodiazepine derivative as noncompetitive AMPA receptor antagonist” (J Med Chem, 2006).

The source made the active and inactive calls. The rule behind the calls is not given here.

Test [1] is filed under the species Mus musculus. Briefly: Ratio of TD50 over ED50 (clonic phase of audiogenic seizures) in DBA/2 mice. The test is classed as functional. In short, it runs like this:
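Protective index: rotarod TD50 divided by clonic-phase audiogenic ED50, both from ip-dosed DBA/2 mice fitted by Litchfield-Wilcoxon.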

For test [2], the system named is Mus musculus. Briefly: Effect on clonic phase of audiogenic seizures in DBA/2 mice after 30 min at 3.3-200 umol/kg, ip. The test is classed as functional. The following applies: DBA/2, ip, 0.5 h. In short, it runs like this:
(§1)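 DBA/2 mice, 8-12 g, 22-25 days old, either sex, 10 per group. Dosed ip, vehicle or 3.3-200 µmol/kg, then sound stimulus 30 min later; latency and incidence of each seizure phase scored. ED50 by Litchfield-Wilcoxon, 95% confidence limits, at least 32 animals per value.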

The species entered for test [3] is Mus musculus. The test can be described thus: Effect on locomotor activity assessed by rotarod test in DBA/2 mice. Format: functional. In short, it runs like this: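 Rotarod locomotor deficit in DBA/2 mice after ip dosing across 3.3-200 µmol/kg. TD50 by Litchfield-Wilcoxon with 95% confidence limits, at least 32 animals per value.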
Background: The rotarod test checks motor coordination on a turning rod.

The subject of test [4] is Mus musculus. The test can be described thus: Effect on tonic phase of audiogenic seizures in DBA/2 mice after 30 min at 3.3-200 umol/kg, ip. Format: functional. The following applies: DBA/2, ip, 0.5 h. In short, it runs like this: as §1
Test [5] has as its target T1, Glutamate receptor ionotropic, AMPA (Rattus norvegicus, UniProt P19490+P19491+P19492+P19493). Briefly: Inhibition of kainate induced [45Ca]2+ uptake in rat cerebellar granule cells expressing AMPA receptor. Format: functional. An outline of the steps:
(§2)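 Primary rat cerebellar granule neurons preincubated 30 min with compound in BSS (HEPES, pH 7.3). Then exposed at room temperature for 10 min to 100 µM kainate with 10 µM glycine, 0.5 mM DTT and 0.5 µCi 45Ca2+. Washed in ice-cold BSS containing 5 mM EGTA, lysed in Triton X-100, radioactivity counted.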

The target in test [6] is T1, Glutamate receptor ionotropic, AMPA. Briefly: Displacement of [3H]CP-526427 from non competitive […] or benzodiazepine binding site of AMPA receptor from rat forebrain. An outline of the steps: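 Adult male Sprague-Dawley rat forebrain membranes (P2 fraction, lysed in Tris acetate) diluted to 0.5 mg protein/mL in 50 mM Tris-HCl pH 7.4. Compound dilution series plus 3 nM [3H]CP-526,427, incubated 20 min at 30 °C, then filtered and counted by scintillation. Nonspecific binding taken with 10 µM unlabeled CP-526,427 or CP-465,022.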
For orientation: Loss of bound radioactivity is the signal in a displacement assay; it reports binding, not function.

In test [7] the target is Glutamate receptor ionotropic, AMPA (Rattus norvegicus) (UniProt P19491+P19492+P19493+P19490). The test can be described thus: Inhibition of kainate induced [45Ca]2+ uptake in rat cerebellar granule cells expressing AMPA receptor at 32 uM. The test is classed as functional. An outline of the steps:
as §2

The target of test [8] is Glutamate NMDA receptor (Rattus norvegicus) (UniProt P35439+Q00959+Q00960+Q00961+Q62645+Q8VHN2+Q9R1M7). The test can be described thus: Displacement of [3H](+)-MK-801 from rat cortical NMDA ion channel complex at 100 uM. Format: protein-complex assay. In short, it runs like this:
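Rat cortical membranes washed in 5 mM Tris-HCl pH 7.4 with 0.08% Triton X-100, then pelleted and resuspended through four more cycles. Incubated 120 min at room temperature with 2.5 nM [3H]-(+)-MK-801, glutamic acid and glycine, with or without compound. Bound ligand separated on polyethylenimine-soaked GF/C filters. Nonspecific binding defined with phencyclidine.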

The next test has as its target Glutamate NMDA receptor. The test can be described thus: Displacement of [3H]glycine from Gly/NMDA receptor in rat cerebral cortex synaptic membranes. Format: cell membranes, Membrane. In short, it runs like this: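 Rat cortical synaptic membranes with 8 nM [3H]glycine as ligand, following an earlier published method.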
Test [9] addresses T1, Glutamate receptor ionotropic, AMPA. Briefly: Displacement of [3H]AMPA from AMPA receptor in rat cerebral cortex synaptic membranes. Format: cell membranes, Membrane. An outline of the steps:
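Rat cerebral cortex synaptic membranes with 5 nM [3H]AMPA, following an earlier published method.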

Broadly, the ED50 is the dose that gives a 50% effect, or the effect in half of the subjects. Higher therefore signals a need for a large dose. Broadly, the IC50 is the concentration at which inhibition is half-maximal. A low value points to greater potency. Turning to `C[C@@H]1C(=O)NN=C(c2ccc(N)cc2)c2cc3c(cc21)OCO3`, in the test filed under Mus musculus [1], the “Ratio TD50/ED50” value was 3.1. The ED50 stood at 11 µmol/kg in the test with Mus musculus [2] and 1.74 µmol/kg in the test with Mus musculus [4]. Also, the TD50 in the test filed under Mus musculus [3] was 34.2 µM/kg. Further, the results for the IC50 in test [5] and in [6] were 6 µM and 3.27 µM, respectively.

What is called inhibition is the relative decrease from the control value, in per cent. For `CC1C(=O)NN=C(c2ccc(N)cc2)c2cc3c(cc21)OCO3` (racemic), in the test filed under Mus musculus [1], the “Ratio TD50/ED50” value came out at 2.4. Besides, the figures for the inhibition in test [7] and in test [8] were 94% and 33%, respectively. Further, the median effective dose (ED50) in the test with Mus musculus [2] was 20.2 µmol/kg; in the test on Mus musculus [4], 8.3 µmol/kg. The TD50 in the test listed under Mus musculus [3] was determined as 48.5 µM/kg. Moreover, the IC50 at Glutamate NMDA receptor was above 100 µM; in [5], 12 µM; in test [6] it was above 10 µM; in test [9], above 100 µM.

`C[C@H]1C(=O)NN=C(c2ccc(N)cc2)c2cc3c(cc21)OCO3`: the “Ratio TD50/ED50” value in the test listed under Mus musculus [1] was above 1.1. Moreover, the inhibition result in [7] is “inactive”. In addition, the results for the ED50 with Mus musculus [2] and with Mus musculus [4] were 88.4 µmol/kg and 7.36 µmol/kg, respectively. This compound came in with a TD50 in the test listed under Mus musculus [3] above 100 µM/kg. Further, the half-maximal inhibitory concentration (IC50) in [6] was above 10 µM.
